Bioassay records from PubChem BioAssay.
Hits are enriched below; roughly 2.3% of the tested compounds scored in any of these assays.
ATG4B inh – ATG4B protease inhibitors, primary screen, biochemical, fluorescence, uHTS | ATG4B cleavage of LC3-PLA2, NBD-HPC fluorescence, 1 h | inhibition, % at 8.33 µM | actives 0.51% (n = 340,000); in the data active means inhibition above about 40%
SR-BI HDL uptake – inhibitors of SR-BI mediated HDL lipid uptake, primary screen, ldlA[mSR-BI] cells, fluorescence, single point. Scavenger receptor class B member 1 (Mus musculus), Q61009. ldlA[mSR-BI] CHO cells, DiI-HDL uptake fluorescence, 3 h. inhibition, % at 12.5 µM. actives 0.96% (n = 320,000). AID 488896, 2010;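 active means mean replicate inhibition of at least 70% and a set share of replicates each scoring 70 or more; inconclusive means meets just one of the two criteria; inactive means fails both criteria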
Target sequence (Q61009 whole entry, looked up): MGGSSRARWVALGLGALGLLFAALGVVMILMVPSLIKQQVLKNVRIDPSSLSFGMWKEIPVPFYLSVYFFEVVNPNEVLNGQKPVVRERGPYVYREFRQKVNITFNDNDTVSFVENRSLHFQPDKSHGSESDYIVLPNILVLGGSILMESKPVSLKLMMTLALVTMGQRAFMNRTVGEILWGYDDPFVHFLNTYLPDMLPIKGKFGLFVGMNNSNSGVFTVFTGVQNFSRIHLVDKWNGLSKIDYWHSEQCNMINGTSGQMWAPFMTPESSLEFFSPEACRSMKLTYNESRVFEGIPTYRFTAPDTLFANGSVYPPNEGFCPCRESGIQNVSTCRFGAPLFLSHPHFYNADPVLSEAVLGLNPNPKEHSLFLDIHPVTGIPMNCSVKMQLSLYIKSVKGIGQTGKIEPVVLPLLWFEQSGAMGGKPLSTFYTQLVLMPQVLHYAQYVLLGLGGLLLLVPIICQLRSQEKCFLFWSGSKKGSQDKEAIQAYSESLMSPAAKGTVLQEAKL
CAL PDZ FP-1 – untagged CAL PDZ binding inhibitors, primary screen, biochemical, fluorescence polarization, HTS; Golgi-associated PDZ and coiled-coil motif-containing protein (Homo sapiens), Q9HD26; purified CAL PDZ, TMR-peptide fluorescence polarization, 1 h; inhibition, % at 24.9 µM; actives 0.92% (n = 300,000); AID 602252, 2012;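 active means mean inhibition of at least 30% with at least half of replicates also reaching 30%; inconclusive means no clear call, values can overlap the other calls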
SR-BI uptake up – activators of SR-BI mediated DiI-HDL uptake, primary screen, ldlA[mSR-BI] CHO cells, DiI fluorescence; activation, % at 12.5 µM; 3 h; 100 = double the neutral-control signal; actives 0.096% (n = 320,000);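 active means mean replicate activation of at least 60% and every replicate at or above 60%; inconclusive means mean or all-replicate condition met, but not both; inactive means mean below 60% and not all replicates reaching 60%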
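Assay system: LDL receptor-deficient CHO ldlA cells overexpressing murine SR-BI / Medium: BSA-supplemented, HEPES-buffered Ham's F12, pH 7.4 / Probe or stimulus: DiI-labelled HDL at 10 µg/mL final / Timing: compound with DiI-HDL co-incubation, 3 h at 37 °C / Technique: bottom-read cell fluorescence after medium removal, ex 550/em 595 nm / Measure: HDL uptake via cellular fluorescence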
CAL PDZ FP-2 – CAL PDZ peptide-binding inhibitors, primary screen, biochemical, fluorescence polarization, Cer-tagged CAL PDZ, HTS; Golgi-associated PDZ and coiled-coil motif-containing protein (Homo sapiens), Q9HD26; purified CAL PDZ, TMR-peptide fluorescence polarization, 1 h; inhibition, % at 20 µM; actives 0.02% (n = 330,000);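 active means highest replicate inhibition of at least 40%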
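Material: tagged CAL PDZ protein CerCALP, purified; buffer or medium: sodium phosphate/NaCl buffer pH 7.4 with TCEP, IgG, Thesit; also added: fluorescent TMR peptide probe; schedule: 1 h incubation at room temperature before polarization reading; technique: fluorescence polarization from S- and P-plane intensities, G-factor corrected; control set: unlabelled peptide and DMSO controls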
DiI quencher – counter-screen for SR-BI lipid transfer inhibitors: DiI fluorescence quenchers; shares compounds with SR-BI HDL uptake; cell-free DiI-HDL fluorescence quenching, 30 min; AC50, µM (highest dose often 35 µM); actives 20% (n = 470); AID 540326;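 active means quenching, a falling signal, with AC50 below a set limit tied to the top valid dose, actives reach about 32 µM in these data; inconclusive means no clear call, values can overlap the other calls; inactive means rising signal, and the rest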
Large screens that a line does not name were inactive (follow-up assays come after a bar, where shown).

COc1ccc(-c2[nH]c(-c3ccc(F)cc3)nc2SCC(=O)NC2CCCC2)cc1	SR-BI HDL uptake 78 (no result: CAL PDZ FP-1) | DiI quencher 26µM
COc1cc(NS(=O)(=O)c2ccc(NS(=O)(=O)c3ccccc3)cc2)nc(OC)n1	none
O=C(c1ccc([N+](=O)[O-])cc1)N1CCOC12CCN(c1ncc(C(F)(F)F)cc1Cl)CC2	none | DiI quencher inactive
CCCCCC1C(=O)C[C@@H]2CCN3C(=O)CCC[C@H]1[C@H]23 (some centres not stated)	none
O=C(COC(=O)c1cc(Cl)ccc1[N+](=O)[O-])Nc1cccc2ccccc12	none
COc1ccccc1C(=O)Nc1cc(-c2ccc(C)cc2)no1	none
O=C(CSc1nnc(COc2ccccc2)n1Cc1ccco1)c1ccc(F)cc1	none
Cc1cccc(/C=C/c2onc(C)c2S(=O)(=O)N2CCC(C(=O)N3CCC(C)CC3)CC2)c1	none (no result: CAL PDZ FP-1)
CC(C)CN(C(=O)CSc1nc2ccccc2c(=O)n1C)C1CCS(=O)(=O)C1 (configuration not stated)	none
COc1ccc2sc(-c3ccc(N(C)C)cc3)c(C#Cc3cncn3C)c2c1	SR-BI HDL uptake 77 | DiI quencher 2.2µM
O=C(Nc1ccn(Cc2c(F)c(F)c(F)c(F)c2F)n1)c1ccc(COc2ccccc2Cl)cc1	SR-BI HDL uptake 73 | DiI quencher inactive
CCCOc1ccc(C(=O)Nc2ccc(S(=O)(=O)N3C[C@@H]4C[C@@H](C3)c3cccc(=O)n3C4)cc2)cc1	none | DiI quencher inactive
Cc1cc(C)c(C)c(S(=O)(=O)N2CCN(CC(=O)NC(=O)NCc3ccccc3)CC2)c1C	SR-BI HDL uptake 74 | DiI quencher inactive
Cc1ccc(OCc2cc(C(=O)N3CCCC(O)C3)no2)cn1 (configuration not stated)	none | DiI quencher inactive
O=C(Cc1cccs1)NCCSc1c(-c2ccc(Cl)cc2)[nH]c2ccccc12	SR-BI HDL uptake inconclusive | DiI quencher inactive
O=C(Cc1ccc(S(=O)(=O)N2CCCCC2)s1)Nc1ccc(F)cc1F	none
Cc1ccc(C)c(NC(=O)c2ccc3c(c2)N(Cc2ccc(F)cc2)C(=O)CS3=O)c1 (configuration not stated)	none (no result: CAL PDZ FP-1) | DiI quencher inactive
COc1ccc(/C=C2\CCC(C3CCCC3)C2=O)cc1Cn1nc(C)cc1C (configuration not stated)	none
O=C(NNC(=O)c1cc(Br)ccc1O)c1csc(N2CCOCC2)n1	SR-BI HDL uptake 128 (no result: CAL PDZ FP-1) | DiI quencher 1µM
Cc1cccc(NC(=O)N2C3CCCC2CC(NC(=O)C(C)(C)C)C3)c1 (configuration not stated)	SR-BI HDL uptake 76 | DiI quencher inactive
O=C(O)c1ccccc1C(=O)c1ccc2oc(=O)[nH]c2c1	none
C=C1C(=O)c2sccc2C(c2ccc(OC)c(OC)c2)C1COC(C)=O (configuration not stated)	none
O=c1[nH]cc(S(=O)(=O)N2CCOCC2)c(=O)[nH]1	none
O=C(Nc1cccc(Cl)c1)Nc1sccc1-c1nc2ccccc2s1	SR-BI HDL uptake 106 | DiI quencher inactive
CCN(C[C@H]1N[C@@](Cc2ccccc2)(C(=O)OC)[C@H]2C(=O)N(C)C(=O)[C@@H]12)C(=O)Nc1ccc(Cl)cc1	none
CCCCCCCCCCCC1=C(O)C(=O)C=C(O)C1=O	none
N=c1sccn1CC(=O)Nc1ccc([N+](=O)[O-])cc1Cl	none (no result: SR-BI HDL uptake, SR-BI uptake up)
CN(C)S(=O)(=O)N1CCN(C(=O)N(c2ccccc2)c2ccccc2)CC1	SR-BI HDL uptake inconclusive | DiI quencher inactive
COc1ccc2c(c1)-c1c(sn(-c3ccc(OC)c(OC)c3)c1=S)C(C)(C)N2	SR-BI HDL uptake 108 | DiI quencher 3.1µM
CC(=O)c1cccc(NC(=O)c2cccc(S(=O)(=O)N3CCOCC3)c2)c1	none (no result: SR-BI HDL uptake, SR-BI uptake up)
CC(C)c1ccc(NC(=O)c2sccc2-n2cccc2)cc1	SR-BI HDL uptake 101 | DiI quencher inactive
Cc1ccc(CN2CCCN(Cc3c(F)cccc3Cl)S2(=O)=O)cc1	none
COc1ccc(-n2sc3c(c2=S)-c2cc(OC)ccc2NC3(C)C)cc1	SR-BI HDL uptake 108 | DiI quencher 2.5µM
COc1ccc(-c2nc(-c3ccc4c(c3)OCO4)[nH]c2-c2ccc(OC)cc2)cc1	SR-BI HDL uptake 105 | DiI quencher 2.7µM
C[C@H](CO)N1C[C@H](C)[C@@H](CN(C)C)Oc2c(NS(=O)(=O)c3cccs3)cccc2C1=O	none
COc1cc(/C=N/NC(=O)c2cccs2)ccc1OCc1ccccc1	none
COc1cc(/C=C/C(=O)OCC(=O)c2ccc[nH]2)cc(OC)c1OC	SR-BI HDL uptake inconclusive, CAL PDZ FP-1 40 | DiI quencher inactive
CC(=O)c1ccc(OCC(O)CN2CCN(CC(O)COc3ccc(C(C)=O)cc3)CC2)cc1 (configuration not stated)	none
COC(=O)C1C(=O)c2c([nH]c(C(=O)OC3CCCC3C)c2C)CC1C (configuration not stated)	none | DiI quencher inactive
CN(Cc1ccccc1N1CCCC1)C(=O)c1cc2cc(Cl)ccc2o1	SR-BI HDL uptake 70 | DiI quencher inactive
COCCN(C(=O)COC(=O)c1ccccc1Nc1ccccc1)c1c(N)n(Cc2ccccc2)c(=O)[nH]c1=O	SR-BI HDL uptake 74 (no result: CAL PDZ FP-1) | DiI quencher inactive
CC(=O)Nc1ccc(S(=O)(=O)N2CCC(C(=O)NCCC(=O)NCc3ccccc3)CC2)cc1	SR-BI HDL uptake 119 | DiI quencher inactive
COc1c(Br)cc(/C=N/n2c(-c3ccccc3)n[nH]c2=S)c(O)c1Br	none
COc1cc(NC(=O)c2ccco2)c(OC)cc1NC(=O)Nc1ccc(Cl)cc1	SR-BI HDL uptake 100 | DiI quencher 5.1µM
COc1ccc(N2C(=O)C3C(C2=O)C3(c2ccccc2)c2ccccc2)cc1 (configuration not stated)	none | DiI quencher inactive
CN(C)S(=O)(=O)c1ccc(N2CCCC2)c(C(=O)OCC(=O)N2CCN(c3ccccc3)CC2)c1	none
COc1ccc2sc(-c3ccc(N(C)C)cc3)c(C#CC(C)(C)O)c2c1	SR-BI HDL uptake 103 | DiI quencher 2.9µM
CCOC(=O)C(Cc1ccccc1)C(=O)NCc1ccccc1 (configuration not stated)	none
CCOC(=O)CSc1c(-c2ccc(Cl)cc2)[nH]c2ccccc12	SR-BI HDL uptake 75 | DiI quencher inactive
NNC(=O)Cn1nc2n(c1=O)-c1ccccc1SC2	none
CC(C)c1nnc(NC(=O)CCC(=O)N2CCN(C3c4ccccc4-c4ccccc43)CC2)s1	SR-BI HDL uptake inconclusive | DiI quencher inactive
